Assay results reported in ChEMBL document CHEMBL1914368, “Imidazo[1,5-a]quinoxalines as irreversible BTK inhibitors for the treatment of rheumatoid arthritis” (Bioorg Med Chem Lett, 2011).

Key:
[1] = biological target: T1, Tyrosine-protein kinase Lyn (Homo sapiens, UniProt P07948); experiment: Inhibition of LYN-A expressed in Sf9 cells after 60 mins by TR-FRET Assay
[2] = biological target: T2, Tyrosine-protein kinase BTK (Homo sapiens, UniProt Q06187); experiment: Inhibition of human full-length BTK expressed in Sf9 cells using FAM-Srctide peptide as substrate after 60 mins by TR-FRET Assay
T2 sequence (Q06187 whole entry): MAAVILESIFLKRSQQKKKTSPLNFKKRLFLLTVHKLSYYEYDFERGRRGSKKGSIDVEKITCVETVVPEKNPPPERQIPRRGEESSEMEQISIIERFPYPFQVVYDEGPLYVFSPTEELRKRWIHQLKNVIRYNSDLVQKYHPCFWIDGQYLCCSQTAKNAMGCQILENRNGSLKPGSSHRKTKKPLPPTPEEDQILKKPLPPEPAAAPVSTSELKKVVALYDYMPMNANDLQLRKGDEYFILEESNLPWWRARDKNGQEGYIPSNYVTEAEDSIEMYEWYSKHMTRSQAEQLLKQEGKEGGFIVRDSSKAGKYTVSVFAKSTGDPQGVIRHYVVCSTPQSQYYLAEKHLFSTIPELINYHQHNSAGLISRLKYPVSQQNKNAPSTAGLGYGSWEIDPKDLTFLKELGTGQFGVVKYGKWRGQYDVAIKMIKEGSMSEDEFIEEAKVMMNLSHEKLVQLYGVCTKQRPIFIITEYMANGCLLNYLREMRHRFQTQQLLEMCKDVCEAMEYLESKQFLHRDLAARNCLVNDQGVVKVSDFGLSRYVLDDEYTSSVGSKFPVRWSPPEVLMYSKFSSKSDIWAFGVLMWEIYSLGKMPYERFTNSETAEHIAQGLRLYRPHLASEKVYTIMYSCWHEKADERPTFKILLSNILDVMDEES

[3] = Inhibition of anti-IgM-stimulated human B cell proliferation assessed as [3H]thymidine incorporation preincubated for 30 mins measured after 3 days; type: functional, cell-based
[4] = biological target: T3, Aryl hydrocarbon receptor (Mus musculus, UniProt P30561); experiment: Agonist activity at Ah receptor in genetically engineered mouse cells expressing firefly luciferase gene by CALUX transactivational assay; type: functional
T3 sequence (P30561 whole entry): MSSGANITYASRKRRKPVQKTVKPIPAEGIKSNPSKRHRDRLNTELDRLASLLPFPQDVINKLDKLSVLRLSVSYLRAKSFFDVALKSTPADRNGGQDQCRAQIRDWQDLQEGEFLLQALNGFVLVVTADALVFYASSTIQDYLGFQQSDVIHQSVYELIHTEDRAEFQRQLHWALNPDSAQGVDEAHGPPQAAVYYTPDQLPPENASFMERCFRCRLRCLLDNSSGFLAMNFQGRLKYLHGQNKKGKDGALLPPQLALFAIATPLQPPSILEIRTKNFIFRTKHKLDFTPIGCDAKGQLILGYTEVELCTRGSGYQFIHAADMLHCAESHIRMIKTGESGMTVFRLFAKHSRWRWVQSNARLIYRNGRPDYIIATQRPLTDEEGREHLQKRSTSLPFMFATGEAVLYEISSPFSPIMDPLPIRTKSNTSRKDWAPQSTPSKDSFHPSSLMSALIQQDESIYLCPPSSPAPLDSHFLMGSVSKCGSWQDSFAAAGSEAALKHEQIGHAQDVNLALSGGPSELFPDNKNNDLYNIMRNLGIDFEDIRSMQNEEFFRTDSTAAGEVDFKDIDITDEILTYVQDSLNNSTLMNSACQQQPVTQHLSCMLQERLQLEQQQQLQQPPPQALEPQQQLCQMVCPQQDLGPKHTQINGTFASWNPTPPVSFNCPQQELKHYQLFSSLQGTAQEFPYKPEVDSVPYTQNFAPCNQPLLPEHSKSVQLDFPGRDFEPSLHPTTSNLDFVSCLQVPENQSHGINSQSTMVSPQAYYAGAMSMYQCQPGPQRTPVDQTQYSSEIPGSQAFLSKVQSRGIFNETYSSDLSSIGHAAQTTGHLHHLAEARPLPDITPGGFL

[5] = Half life in mouse at 10 mg/kg, po; type: ADME, organism-based; parameters: dose 10 mg/kg, route oral; conditions: in vivo
[6] = AUC (0 to infinity) in mouse at 10 mg/kg, po; type: ADME, organism-based; parameters: time infinity, dose 10 mg/kg, route oral; conditions: plasma
[7] = biological target: T2, Tyrosine-protein kinase BTK; experiment: Inhibition of human full-length BTK expressed in Sf9 cells using FAM-Srctide peptide as substrate preincubated for 60 mins measured after 60 mins by TR-FRET Assay
Summary of the method: (§1)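 The compound was pre-incubated with the kinase before the enzymatic reaction was started. IC50 values are averages of two or more determinations.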

[8] = biological target: T4, Proto-oncogene tyrosine-protein kinase Src (Homo sapiens, UniProt P12931); experiment: Inhibition cSRC expressed in Sf9 cells preincubated for 60 mins measured after 60 mins by TR-FRET Assay
T4 sequence (P12931 2-536 limits assumed): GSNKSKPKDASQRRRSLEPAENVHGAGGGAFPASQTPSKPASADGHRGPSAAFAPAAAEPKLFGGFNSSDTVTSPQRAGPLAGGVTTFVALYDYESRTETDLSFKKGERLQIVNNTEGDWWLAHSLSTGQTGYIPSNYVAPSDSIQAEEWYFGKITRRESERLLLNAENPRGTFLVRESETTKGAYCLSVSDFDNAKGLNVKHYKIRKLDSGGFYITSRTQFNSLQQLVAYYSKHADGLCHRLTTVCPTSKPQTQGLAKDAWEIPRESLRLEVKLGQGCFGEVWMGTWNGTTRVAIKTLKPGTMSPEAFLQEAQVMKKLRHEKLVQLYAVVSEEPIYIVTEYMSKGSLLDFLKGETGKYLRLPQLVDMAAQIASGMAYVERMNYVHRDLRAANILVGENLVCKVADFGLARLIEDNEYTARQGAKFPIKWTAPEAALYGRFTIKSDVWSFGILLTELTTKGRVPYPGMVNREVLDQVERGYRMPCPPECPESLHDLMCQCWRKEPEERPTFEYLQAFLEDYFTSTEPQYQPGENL

[9] = biological target: T5, Epidermal growth factor receptor (Homo sapiens, UniProt P00533); experiment: Inhibition of EGFR preincubated for 60 mins measured after 60 mins by TR-FRET Assay
T5 sequence (P00533 whole entry): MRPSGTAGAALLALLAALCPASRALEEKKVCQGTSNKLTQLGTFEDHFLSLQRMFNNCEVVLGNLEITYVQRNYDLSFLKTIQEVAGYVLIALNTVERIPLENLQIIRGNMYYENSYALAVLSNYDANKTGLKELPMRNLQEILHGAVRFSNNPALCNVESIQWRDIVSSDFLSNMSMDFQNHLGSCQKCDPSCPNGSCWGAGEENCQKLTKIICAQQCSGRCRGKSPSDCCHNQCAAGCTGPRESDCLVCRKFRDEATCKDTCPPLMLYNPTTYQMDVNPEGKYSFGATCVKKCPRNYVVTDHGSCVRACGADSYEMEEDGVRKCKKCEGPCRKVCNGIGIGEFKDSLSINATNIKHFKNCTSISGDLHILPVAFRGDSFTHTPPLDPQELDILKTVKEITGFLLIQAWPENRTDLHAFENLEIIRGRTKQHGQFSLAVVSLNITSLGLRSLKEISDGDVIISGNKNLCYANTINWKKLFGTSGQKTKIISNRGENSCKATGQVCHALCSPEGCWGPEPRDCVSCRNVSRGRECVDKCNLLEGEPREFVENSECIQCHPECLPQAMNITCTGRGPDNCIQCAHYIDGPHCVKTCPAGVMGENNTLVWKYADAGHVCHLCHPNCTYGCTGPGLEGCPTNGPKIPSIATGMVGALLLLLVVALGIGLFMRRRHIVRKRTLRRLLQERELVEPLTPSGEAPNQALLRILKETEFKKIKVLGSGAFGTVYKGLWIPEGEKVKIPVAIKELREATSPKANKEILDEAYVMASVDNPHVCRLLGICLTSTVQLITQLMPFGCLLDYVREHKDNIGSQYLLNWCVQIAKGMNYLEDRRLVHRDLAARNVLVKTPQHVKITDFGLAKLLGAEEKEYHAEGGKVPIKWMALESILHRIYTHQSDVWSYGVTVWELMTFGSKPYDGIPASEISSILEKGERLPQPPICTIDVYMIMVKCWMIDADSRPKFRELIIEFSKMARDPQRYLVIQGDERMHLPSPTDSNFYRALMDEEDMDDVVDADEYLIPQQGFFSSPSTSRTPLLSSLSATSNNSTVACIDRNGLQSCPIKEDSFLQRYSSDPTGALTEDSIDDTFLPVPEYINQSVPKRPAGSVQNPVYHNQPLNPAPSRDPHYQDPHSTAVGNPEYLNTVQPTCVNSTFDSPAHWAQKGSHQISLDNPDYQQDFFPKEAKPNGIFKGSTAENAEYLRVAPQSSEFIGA

[10] = Clearance in mouse at 2 mg/kg, iv; type: ADME, organism-based; parameters: dose 2 mg/kg, route intravenous; conditions: in vivo
[11] = AUC (0 to infinity) in mouse at 2 mg/kg, iv; type: ADME, organism-based; parameters: time infinity, dose 2 mg/kg, route intravenous; conditions: plasma
[12] = biological target: T4, Proto-oncogene tyrosine-protein kinase Src; experiment: Inhibition cSRC expressed in Sf9 cells after 60 mins by TR-FRET Assay
[13] = biological target: Tyrosine-protein kinase Lck (Homo sapiens, UniProt P06239); experiment: Inhibition of C-terminal His6-tagged human full-length LCK expressed in Sf9 cells preincubated for 60 mins measured after 60 mins by TR-FRET Assay
Chain of Tyrosine-protein kinase Lck (P06239 whole entry): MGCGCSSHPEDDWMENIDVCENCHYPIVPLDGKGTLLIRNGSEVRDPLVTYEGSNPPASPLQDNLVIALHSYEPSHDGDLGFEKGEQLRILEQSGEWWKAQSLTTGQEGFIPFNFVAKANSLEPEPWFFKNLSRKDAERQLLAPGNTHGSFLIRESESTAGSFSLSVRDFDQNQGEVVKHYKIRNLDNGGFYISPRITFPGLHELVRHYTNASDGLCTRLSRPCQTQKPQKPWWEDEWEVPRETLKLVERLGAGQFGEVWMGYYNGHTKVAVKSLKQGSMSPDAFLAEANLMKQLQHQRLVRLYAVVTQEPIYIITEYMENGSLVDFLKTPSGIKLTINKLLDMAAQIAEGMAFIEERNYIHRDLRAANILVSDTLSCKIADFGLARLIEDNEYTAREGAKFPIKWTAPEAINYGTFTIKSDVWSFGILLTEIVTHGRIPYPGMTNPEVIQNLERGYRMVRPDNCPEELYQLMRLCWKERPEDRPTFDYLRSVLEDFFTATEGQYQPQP

[14] = Volume of distribution at steady state in mouse at 2 mg/kg, iv; type: ADME, organism-based; parameters: dose 2 mg/kg, route intravenous; conditions: in vivo, read-out: Vdss
Summary of the method: (§2)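 Mouse pharmacokinetics from single dosing at 2 mg/kg iv and 10 mg/kg po. The study derived AUC, T1/2, clearance, Vss, Tmax, Cmax and oral bioavailability (%F) from the paired iv and po arms.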

[15] = Cmax in mouse at 10 mg/kg, po; type: ADME, organism-based; parameters: dose 10 mg/kg, route oral; conditions: in vivo
[16] = Tmax in mouse at 10 mg/kg, po; type: ADME, organism-based; parameters: dose 10 mg/kg, route oral; conditions: in vivo; summary of the method: as §2
[17] = Half life in mouse at 2 mg/kg, iv; type: ADME, organism-based; parameters: dose 2 mg/kg, route intravenous; conditions: in vivo
[18] = Oral bioavailability in mouse at 10 mg/kg; type: ADME, organism-based; conditions: in vivo; summary of the method: as §2
[19] = biological target: T5, Epidermal growth factor receptor; experiment: Inhibition of EGFR after 60 mins by TR-FRET Assay
[20] = biological target: T1, Tyrosine-protein kinase Lyn; experiment: Inhibition of LYN-A expressed in Sf9 cells preincubated for 60 mins measured after 60 mins by TR-FRET Assay; summary of the method: as §1
[21] = Homo sapiens, B-cell, read-out: IC50

T1 sequence (P07948 whole entry): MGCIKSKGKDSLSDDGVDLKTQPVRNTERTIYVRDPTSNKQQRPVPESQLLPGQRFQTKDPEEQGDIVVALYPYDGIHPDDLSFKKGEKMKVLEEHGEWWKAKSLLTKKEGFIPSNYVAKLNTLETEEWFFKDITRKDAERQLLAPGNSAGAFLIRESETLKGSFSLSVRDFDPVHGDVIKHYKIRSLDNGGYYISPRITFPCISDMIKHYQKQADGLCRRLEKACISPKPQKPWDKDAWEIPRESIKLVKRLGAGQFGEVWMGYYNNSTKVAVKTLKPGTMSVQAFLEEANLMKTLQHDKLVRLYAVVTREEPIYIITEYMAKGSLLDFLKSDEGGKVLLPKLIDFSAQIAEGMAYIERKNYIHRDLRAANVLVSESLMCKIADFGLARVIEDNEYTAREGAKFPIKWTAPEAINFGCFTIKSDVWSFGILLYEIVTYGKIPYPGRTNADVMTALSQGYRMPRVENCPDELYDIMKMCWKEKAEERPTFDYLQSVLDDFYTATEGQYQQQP

Row | IC50 [1] | IC50 [2] | SMILES | IC50 [3, 21] | further results
1 | 130 nM | 670 nM | CNc1cc2c(cc1F)nc(Oc1ccccc1C)c1cncn12 | – | –
2 | 1.55 nM | 16.8 nM | Cc1ccc(NC(=O)c2cccc(C(F)(F)F)c2)cc1Nc1nc2ccc(N(C)C(=O)/C=C/CN(C)C)cc2n2cncc12 | – | IC50 ([3]; b cell): Not Active
3 | 1420 nM | 3.33 nM | Cc1ccc(F)cc1Nc1nc2ccc(N(C)C(=O)/C=C/CN(C)C)cc2n2cncc12 | 4.88 nM | EC50 [4]: > 10 µM
4 | 3730 nM | 6.58 nM | Cc1cc(F)ccc1Oc1nc2ccc(N(C)C(=O)/C=C/CN(C)C)cc2n2cncc12 | 228 nM | EC50 [4]: > 10 µM
5 | 21.3 nM | 0.847 nM | COc1cc2nc(Nc3ccccc3C)c3cncn3c2cc1NC(=O)C#CCN1CCCCC1 | – | –
6 | 19 nM | 40 nM | CNc1cc2c(cc1F)nc(Nc1ccccc1C)c1cncn12 | – | –
7 | 3450 nM | 5.35 nM | Cc1cc(F)ccc1Nc1nc2cc(F)c(N(C)C(=O)/C=C/CN(C)C)cc2n2cncc12 | 8.08 nM | –
8 | 3080 nM | 6.76 nM | Cc1ccc(F)cc1Nc1nc2cc(F)c(N(C)C(=O)/C=C/CN(C)C)cc2n2cncc12 | 23.5 nM | –
9 | 10400 nM | 9.53 nM | Cc1cc(F)ccc1Oc1nc2cc(F)c(N(C)C(=O)/C=C/CN(C)C)cc2n2cncc12 | 32.3 nM | –
10 | 1980 nM | 45.3 nM | COc1cc2nc(Nc3ccccc3C)c3cncn3c2cc1N(CC1CC1)C(=O)/C=C/CN(C)C | 43.1 nM | –
11 | 167 nM | 10.4 nM | Cc1cccc(O)c1Nc1nc2ccc(N(C)C(=O)/C=C/CN(C)C)cc2n2cncc12 | 44.9 nM | –
12 | > 50000 nM | 4290 nM | CN(C)C/C=C/C(=O)N(C)c1ccc2nc(Cl)c3cncn3c2c1 | – | IC50 ([3]; b cell): Not Active
13 | 327 nM | 1.89 nM | Cc1c(F)cccc1Nc1nc2ccc(N(C)C(=O)/C=C/CN(C)C)cc2n2cncc12 | 3.17 nM | –
14 | 10.9 nM | 0.884 nM | COc1cc2nc(Nc3ccccc3C)c3cncn3c2cc1NC(=O)/C=C/CN(C)C | – | IC50 ([3]; b cell): Not Active
15 | – | – | Clc1cc2c(cc1Cl)Oc1cc(Cl)c(Cl)cc1O2 [2,3,7,8-TETRACHLORODIBENZO-P-DIOXIN] | – | EC50 [4]: 3e-05 µM
16 | 19600 nM | 283 nM | Cc1ccccc1Sc1nc2ccc(N(C)C(=O)/C=C/CN(C)C)cc2n2cncc12 | 651 nM | –
17 | 716 nM | 2.96 nM | Cc1cc(F)ccc1Nc1nc2ccc(N(C)C(=O)/C=C/CN(C)C)cc2n2cncc12 | 2 nM | –
18 | 7400 nM | 13 nM | Cc1ccc(F)cc1Oc1nc2cc(F)c(N(C)C(=O)/C=C/CN(C)C)cc2n2cncc12 | 144 nM | –
19 | 46.6 nM | 0.847 nM | COc1cc2nc(Nc3ccccc3C)c3cncn3c2cc1NC(=O)C#CCN1CCOCC1 | – | –

Row | IC50 [1] | IC50 [2] | SMILES | IC50 [3, 21] | further results
20 | 490 nM | 76.5 nM | Cc1c(O)cccc1Nc1nc2ccc(N(C)C(=O)/C=C/CN(C)C)cc2n2cncc12 | – | IC50 ([3]; b cell): Not Active
21 | 10.9 nM | 1.55 nM | Cc1ccc(O)cc1Nc1nc2ccc(N(C)C(=O)/C=C/CN(C)C)cc2n2cncc12 | 2.56 nM | –
22 | 2130 nM | 1.82 nM | CN(C)C/C=C/C(=O)N(C)c1cc2c(cc1F)nc(Nc1ccccc1Cl)c1cncn12 | 6.75 nM | –
23 | 1300 nM | 4.83 nM | Cc1ccccc1Nc1nc2cc(Cl)c(N(C)C(=O)/C=C/CN(C)C)cc2n2cncc12 | 2.17 nM | –
24 | 3390 nM | 3.98 nM | Cc1ccc(F)cc1Nc1nc2cc(Cl)c(N(C)C(=O)/C=C/CN(C)C)cc2n2cncc12 | 5.84 nM | half-life [5]: 162 min; AUC(0-inf) [6]: 3620 ng·h/mL; IC50 [7]: 2.6 nM; IC50 [8]: 410 nM; IC50 [9]: 3.35 nM; clearance [10]: 26.6 mL/min/kg; AUC(0-inf) [11]: 1120 ng·h/mL; IC50 [12]: 1620 nM; IC50 [13]: 2790 nM; Vd [14]: 4.51 L/kg; Cmax [15]: 454 ng/mL; EC50 [4]: > 10 µM; Tmax [16]: 3 h; half-life [17]: 132 min; bioavailability [18]: 58%; IC50 [19]: 68 nM; IC50 [20]: 3.02 µM
25 | 2000 nM | 5.03 nM | CN(C)C/C=C/C(=O)N(C)c1cc2c(cc1Cl)nc(Nc1ccccc1Cl)c1cncn12 | 4.4 nM | –
26 | 623 nM | 3.99 nM | Cc1ccccc1Nc1nc2ccc(N(C)C(=O)/C=C/CN(C)C)cc2n2cncc12 | 3.17 nM | –
27 | 6020 nM | 5.51 nM | Cc1ccccc1Oc1nc2cc(F)c(N(C)C(=O)/C=C/CN(C)C)cc2n2cncc12 | 17.4 nM | –
28 | 378 nM | 7.56 nM | Cc1cc(Cl)ccc1Nc1nc2ccc(N(C)C(=O)/C=C/CN(C)C)cc2n2cncc12 | 4.12 nM | –
29 | 1670 nM | 13.2 nM | Cc1ccc(Cl)cc1Nc1nc2ccc(N(C)C(=O)/C=C/CN(C)C)cc2n2cncc12 | 53.7 nM | –
30 | 44.4 nM | 10.3 nM | Cc1cccc(Cl)c1Nc1nc2ccc(N(C)C(=O)/C=C/CN(C)C)cc2n2cncc12 | – | IC50 ([3]; b cell): Not Active
31 | 350 nM | 12.2 nM | Cc1cc(O)ccc1Nc1nc2ccc(N(C)C(=O)/C=C/CN(C)C)cc2n2cncc12 | 1.02 nM | –
32 | 2320 nM | 60.6 nM | Cc1c(Cl)cccc1Nc1nc2ccc(N(C)C(=O)/C=C/CN(C)C)cc2n2cncc12 | – | IC50 ([3]; b cell): Not Active
33 | 560 nM | 1220 nM | CNc1ccc2nc(Oc3ccc(F)cc3C)c3cncn3c2c1 | – | –
34 | 40 nM | 72 nM | CNc1ccc2nc(Nc3cc(F)ccc3C)c3cncn3c2c1 | – | –
35 | 297 nM | 2.52 nM | C=C(CN1CCOCC1)C(=O)Nc1cc2c(cc1OC)nc(Nc1ccccc1C)c1cncn12 | – | –
36 | 533 nM | 19.1 nM | CCN(C(=O)/C=C/CN(C)C)c1cc2c(cc1OC)nc(Nc1ccccc1C)c1cncn12 | 16.1 nM | –
37 | 1590 nM | 9.53 nM | Cc1cc(F)ccc1Nc1nc2cc(Cl)c(N(C)C(=O)/C=C/CN(C)C)cc2n2cncc12 | 2.41 nM | –
